In ChEMBL document CHEMBL3227926, “2-Mercaptoacetamidines as gastric antisecretory agents” (J Med Chem, 1979):

Experiments:
Canis familiaris [1] = experiment: Toxicity in beagle dog assessed as tachycardia administered directly into stomach via gastric cannula; assay type: organism-based, Canis lupus familiaris; settings: in vivo, other
Canis familiaris [2] = experiment: Toxicity in beagle dog assessed as emesis administered directly into stomach via gastric cannula; assay type: organism-based, Canis lupus familiaris; settings: in vivo, other
Canis familiaris [3] = experiment: Inhibition of gastrin tetrapeptide-induced gastric secretion in beagle dog at 8 mg/kg administered directly into stomach via gastric cannula measured after 2 hrs of stimulation; assay type: functional; settings: Canis lupus familiaris
In short: (§1)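 Conscious female beagles (5-9 kg) with chronic gastric fistula. Dose in 50 mL 1% methylcellulose was put into the stomach via the cannula 1 h before gastrin tetrapeptide 64 µg/kg sc (from 640 µg/mL in 30% Me2SO); controls got vehicle. Juice was collected for 2 h. Volume was measured, titratable acid obtained by titration to pH 7 with 0.01 N NaOH, and total acid taken as volume × concentration.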

Canis familiaris [4] = experiment: Toxicity in beagle dog assessed as gastric bleeding administered directly into stomach via gastric cannula; assay type: organism-based, Canis lupus familiaris; settings: in vivo, other
Canis familiaris [5] = experiment: Inhibition of gastrin tetrapeptide-induced gastric secretion in beagle dog at 4 mg/kg administered directly into stomach via gastric cannula measured after 2 hrs of stimulation; assay type: functional; settings: Canis lupus familiaris; in short: as §1
Canis familiaris [6] = experiment: Inhibition of gastrin tetrapeptide-induced gastric secretion in beagle dog assessed as volume at 8 mg/kg administered directly into stomach via gastric cannula measured after 2 hrs of stimulation; assay type: functional; settings: Canis lupus familiaris; in short: as §1
Canis familiaris [7] = experiment: Inhibition of 2-deoxy-D-glucose-induced gastric secretion in beagle dog assessed as titratable acid at 16 mg/kg administered directly into stomach via gastric cannula measured after 2 hrs of stimulation; assay type: functional; settings: Canis lupus familiaris
In short: (§2)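 Female beagles (5-9 kg), nonanesthetized, with chronic gastric fistula. Test agent was given in 50 mL 1% methylcellulose through the gastric cannula, with vehicle controls, 1 h before 2-deoxy-D-glucose 200 mg/kg sc in saline. The 2 h collection was measured for volume and for acid by titration to pH 7 with 0.01 N NaOH; total acid was calculated as volume × concentration.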

Canis familiaris [8] = experiment: Inhibition of gastrin tetrapeptide-induced gastric secretion in beagle dog assessed as volume at 16 mg/kg administered directly into stomach via gastric cannula measured after 2 hrs of stimulation; assay type: functional; settings: Canis lupus familiaris; in short: as §1
Canis familiaris [9] = experiment: Inhibition of histamine-induced gastric secretion in beagle dog assessed as volume at 32 mg/kg administered directly into stomach via gastric cannula measured after 2 hrs of stimulation; assay type: functional; settings: Canis lupus familiaris
In short: (§3)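 Fistulated conscious female beagles (5-9 kg) got the dose intragastrically via cannula in 50 mL 1% methylcellulose, with vehicle controls. Histamine 64 µg base/kg sc (diphosphate in saline) was given 1 h later. Output over 2 h was assessed as volume, titratable acid (titration to pH 7, 0.01 N NaOH) and total acid output (volume × concentration).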

Canis familiaris [10] = experiment: Inhibition of histamine-induced gastric secretion in beagle dog assessed as titratable acid at 32 mg/kg administered directly into stomach via gastric cannula measured after 2 hrs of stimulation; assay type: functional; settings: Canis lupus familiaris; in short: as §3
Canis familiaris [11] = experiment: Inhibition of gastrin tetrapeptide-induced gastric secretion in beagle dog assessed as titratable acid at 16 mg/kg administered directly into stomach via gastric cannula measured after 2 hrs of stimulation; assay type: functional; settings: Canis lupus familiaris; in short: as §1
Canis familiaris [12] = experiment: Inhibition of 2-deoxy-D-glucose-induced gastric secretion in beagle dog assessed as volume at 16 mg/kg administered directly into stomach via gastric cannula measured after 2 hrs of stimulation; assay type: functional; settings: Canis lupus familiaris; in short: as §2
Canis familiaris [13] = experiment: Inhibition of gastrin tetrapeptide-induced gastric secretion in beagle dog assessed as total acid output at 16 mg/kg administered directly into stomach via gastric cannula measured after 2 hrs of stimulation; assay type: functional; settings: Canis lupus familiaris; in short: as §1
Canis familiaris [14] = experiment: Inhibition of histamine-induced gastric secretion in beagle dog assessed as total acid output at 32 mg/kg administered directly into stomach via gastric cannula measured after 2 hrs of stimulation; assay type: functional; settings: Canis lupus familiaris; in short: as §3
Canis familiaris [15] = experiment: Inhibition of 2-deoxy-D-glucose-induced gastric secretion in beagle dog assessed as total acid output at 8 mg/kg administered directly into stomach via gastric cannula measured after 2 hrs of stimulation; assay type: functional; settings: Canis lupus familiaris; in short: as §2
Canis familiaris [16] = experiment: Inhibition of 2-deoxy-D-glucose-induced gastric secretion in beagle dog assessed as volume at 8 mg/kg administered directly into stomach via gastric cannula measured after 2 hrs of stimulation; assay type: functional; settings: Canis lupus familiaris; in short: as §2
Canis familiaris [17] = experiment: Inhibition of gastrin tetrapeptide-induced gastric secretion in beagle dog assessed as titratable acid at 8 mg/kg administered directly into stomach via gastric cannula measured after 2 hrs of stimulation; assay type: functional; settings: Canis lupus familiaris; in short: as §1
Canis familiaris [18] = experiment: Inhibition of 2-deoxy-D-glucose-induced gastric secretion in beagle dog assessed as total acid output at 16 mg/kg administered directly into stomach via gastric cannula measured after 2 hrs of stimulation; assay type: functional; settings: Canis lupus familiaris; in short: as §2
Canis familiaris [19] = experiment: Inhibition of gastrin tetrapeptide-induced gastric secretion in beagle dog assessed as total acid output at 8 mg/kg administered directly into stomach via gastric cannula measured after 2 hrs of stimulation; assay type: functional; settings: Canis lupus familiaris; in short: as §1
Canis familiaris [20] = experiment: Inhibition of 2-deoxy-D-glucose-induced gastric secretion in beagle dog assessed as titratable acid at 8 mg/kg administered directly into stomach via gastric cannula measured after 2 hrs of stimulation; assay type: functional; settings: Canis lupus familiaris; in short: as §2
Canis familiaris [21] = experiment: Inhibition of gastrin tetrapeptide-induced gastric secretion in beagle dog at 16 mg/kg administered directly into stomach via gastric cannula measured after 2 hrs of stimulation; assay type: functional; settings: Canis lupus familiaris; in short: as §1
Canis familiaris [22] = experiment: Inhibition of gastrin tetrapeptide-induced gastric secretion in beagle dog at 2 mg/kg administered directly into stomach via gastric cannula measured after 2 hrs of stimulation; assay type: functional; settings: Canis lupus familiaris; in short: as §1
Canis familiaris [23] = experiment: Inhibition of gastrin tetrapeptide-induced gastric secretion in beagle dog assessed as total acid output at 32 mg/kg administered directly into stomach via gastric cannula measured after 2 hrs of stimulation; assay type: functional; settings: Canis lupus familiaris; in short: as §1
Canis familiaris [24] = experiment: Inhibition of gastrin tetrapeptide-induced gastric secretion in beagle dog assessed as volume at 32 mg/kg administered directly into stomach via gastric cannula measured after 2 hrs of stimulation; assay type: functional; settings: Canis lupus familiaris; in short: as §1
Canis familiaris [25] = experiment: Inhibition of gastrin tetrapeptide-induced gastric secretion in beagle dog assessed as titratable acid at 32 mg/kg administered directly into stomach via gastric cannula measured after 2 hrs of stimulation; assay type: functional; settings: Canis lupus familiaris; in short: as §1
[26] = Dissociation constant, apparent pKa of the compound in 20% EtOH/H2O; assay type: physicochemical; settings: read-out: Apparent_pKa
In short: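 Potentiometric titration in 20% EtOH–H2O with a glass-calomel electrode. Sample was titrated directly with 0.5 N NaOH, or dissolved with excess NaOH and back-titrated with 0.5 N HCl. pKa was read as the pH at the half-neutralization point of the curve.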

Canis familiaris [27] = experiment: Inhibition of gastrin tetrapeptide-induced gastric secretion in beagle dog at 32 mg/kg administered directly into stomach via gastric cannula measured after 2 hrs of stimulation; assay type: functional; settings: Canis lupus familiaris; in short: as §1

Compound	Activity (Canis familiaris [1])	Activity (Canis familiaris [2])	inhibition in vivo at 8 mg/kg (Canis familiaris [3]) [%]	Activity (Canis familiaris [4])	inhibition in vivo at 4 mg/kg (Canis familiaris [5]) [%]	other results
Cl.N=C(CS)NC1CCCCC1	Toxic	Toxic	79	Toxic	37	
Cl.N=C(CSSCC(=N)NCc1ccccc1)NCc1ccccc1	Toxic	Toxic		Toxic	84	
Cl.N=C(CS)NCc1ccccc1	Toxic	Toxic	83	Toxic	29	
Cl.N=C(CS)NC1CCCC1	Toxic	Toxic	100	Toxic	63	
Cl.N=C(CS)NCC12CCC(CC1)C2	Toxic	Toxic	91	Toxic	0	
Cl.N=C(CS)NCC12CC3CC(CC(C3)C1)C2	Toxic	Toxic	47	Toxic		inhibition in vivo at 8 mg/kg (Canis familiaris [6]): 7%; inhibition in vivo at 16 mg/kg (Canis familiaris [7]): 85%; inhibition in vivo at 16 mg/kg (Canis familiaris [8]): 74%; inhibition in vivo at 32 mg/kg (Canis familiaris [9]): 36%; inhibition in vivo at 32 mg/kg (Canis familiaris [10]): 40%; inhibition in vivo at 16 mg/kg (Canis familiaris [11]): 91%; inhibition in vivo at 16 mg/kg (Canis familiaris [12]): 79%; inhibition in vivo at 16 mg/kg (Canis familiaris [13]): 83%; inhibition in vivo at 32 mg/kg (Canis familiaris [14]): 55%; inhibition in vivo at 8 mg/kg (Canis familiaris [15]): 42%; inhibition in vivo at 8 mg/kg (Canis familiaris [16]): 31%; inhibition in vivo at 8 mg/kg (Canis familiaris [17]): 0%; inhibition in vivo at 16 mg/kg (Canis familiaris [18]): 97%; inhibition in vivo at 8 mg/kg (Canis familiaris [19]): 8%; inhibition in vivo at 8 mg/kg (Canis familiaris [20]): 18%; inhibition in vivo at 16 mg/kg (Canis familiaris [21]): 74%
CN(C)C(=N)CS.Cl	Toxic	Toxic	62	Toxic	0	
Cl.N=C(CS)NCCC12CC3CC(CC(C3)C1)C2	Toxic	Toxic	61	Toxic	0	inhibition in vivo at 16 mg/kg (Canis familiaris [21]): 100%
Cl.SCC1=NCCN1	Toxic	Toxic		Toxic		inhibition in vivo at 2 mg/kg (Canis familiaris [22]): 100%
Cl.N=C(CS)NCCCC12CC3CC(CC(C3)C1)C2	Toxic	Toxic	81	Toxic	36	
Cl.N=C(CS)NCC12CCCC(CC1)C2 (stereo not given)	Toxic	Toxic	95	Toxic	0	
CNC(=S)NCCSCc1[nH]cnc1C [METIAMIDE]						inhibition in vivo at 16 mg/kg (Canis familiaris [8]): 65%; inhibition in vivo at 16 mg/kg (Canis familiaris [11]): 91%; inhibition in vivo at 16 mg/kg (Canis familiaris [13]): 64%; inhibition in vivo at 32 mg/kg (Canis familiaris [23]): 90%; inhibition in vivo at 32 mg/kg (Canis familiaris [24]): 83%; inhibition in vivo at 32 mg/kg (Canis familiaris [25]): 70%
CCNC(=N)CS.Cl	Toxic	Toxic		Toxic	90	inhibition in vivo at 2 mg/kg (Canis familiaris [22]): 27%
N=C(CSCc1ccccc1)NC[C@@H]1C[C@H]2CC[C@H]1C2 (relative stereo; 51)	Toxic	Toxic		Toxic		pKa [26]: 11; inhibition in vivo at 16 mg/kg (Canis familiaris [21]): 19%
Cl.N=C(CCS)NCc1ccccc1	Toxic	Toxic		Toxic		inhibition in vivo at 32 mg/kg (Canis familiaris [27]): 42%; inhibition in vivo at 16 mg/kg (Canis familiaris [21]): 18%
Cl.N=C(CS)NCCCCC12CC3CC(CC(C3)C1)C2	Toxic	Toxic	67	Toxic	0	
CC(C)(C)CNC(=N)CS.Cl	Toxic	Toxic	95	Toxic	25	
Cl.N=C(CS)Nc1cccc(Cl)c1	Toxic	Toxic		Toxic		inhibition in vivo at 32 mg/kg (Canis familiaris [27]): 61%; inhibition in vivo at 16 mg/kg (Canis familiaris [21]): 16%
Cl.N=C(CS)NCC12CCC(CC1)CC2	Toxic	Toxic	87	Toxic	48	
